This is an account of results in ChEMBL document CHEMBL1131410, “Synthesis and biological evaluation of 4-chloro-3, 5-dinitrobenzotrifluoride analogues as antileishmanial agents” (J Med Chem, 1998).

A short description of series [1]: Partition coefficient (logP). The settings on record: octanol/water. In kind it is physicochemical.
Series [2] relates to Leishmania donovani. The series can be described thus: In vitro inhibition of Leishmania donovani parasite. Format: functional, organism-based. In outline:
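L. donovani MHOM/SD/62/1S-CL2D axenic amastigote-like forms, seeded at 10^6 cells/mL in amastigote medium with or without drug (DMSO at most 1.25% v/v). Incubated 72 h at 37 °C, humid 5% CO2. A tetrazolium-type Cell Titer reagent was then added for a further 8–12 h and absorbance read at 490 nm. IC50 fitted by a four-parameter log dose-response equation.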

The subject of series [3] is Cricetinae gen. sp. The experiment in a line: % suppression of parasitaemia was measured in vivo against Visceral Leishmania donovani in hamsters at 208 mg/kg of dosage level. Format: functional, Cricetulus griseus.
Series [4] deals with Leishmania donovani. The series can be described thus: Compound was evaluated in vitro against Leishmania donovani parasite. In kind it is functional, organism-based. In outline: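 Axenic amastigote-like L. donovani (MHOM/SD/62/1S-CL2D), seeded at 10^6 cells/mL with or without drug, DMSO ≤1.25% (v/v), 72 h at 37 °C, 5% CO2. Tetrazolium-type dehydrogenase reagent added, further 8–12 h, absorbance at 490 nm; IC50 from four-parameter log dose-response fit.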

Series [5] concerns Cricetinae gen. sp. The series can be described thus: % suppression of parasitaemia was measured in vivo against Visceral Leishmania donovani in hamsters at 52 mg/kg of dosage level. In kind it is functional, Cricetulus griseus.
Series [6] concerns Cricetinae gen. sp. The series can be described thus: Percent suppression of parasitaemia was measured in vivo against Visceral Leishmania donovani in hamsters at 52 mg/kg of dosage level. Format: functional, Cricetulus griseus. The method in brief: (§1)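 Hamsters, six per group, infected intracardially with 1.0×10^7 L. donovani Khartoum amastigotes from donor hamster spleens. Dosed intramuscularly for 4 consecutive days starting day 3 post-infection and screened blind. On day 7 the animals were sacrificed and total parasite number per liver was counted. Result expressed as % suppression of parasitemia.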

Series [7] concerns Cricetinae gen. sp. The series can be described thus: Percent suppression of parasitaemia was measured in vivo against Visceral Leishmania donovani in hamsters at 13 mg/kg of dosage level. Format: functional, Cricetulus griseus. In outline: as §1
Series [8] deals with Cricetinae gen. sp. The series can be described thus: Percent suppression of parasitaemia was measured in vivo against Visceral Leishmania donovani in hamsters at 208 mg/kg of dosage level. In kind it is functional, Cricetulus griseus. In outline:
as §1

For orientation: logP means a log measure of how a compound divides between an organic and an aqueous phase. A high value points to a more lipophilic compound. As usually defined, the IC50 is the concentration that gives 50% inhibition. In series [1], `CNS(=O)(=O)c1cc(C(F)(F)F)ccc1Cl` came in with a logP of 2.63. This molecule also showed an IC50 in the series with Leishmania donovani [2] of over 450 µM.

On to `NS(=O)(=O)c1cc(C(F)(F)F)ccc1Cl`, for which the logP in series [1] was 1.98. In the series with Leishmania donovani [2], this molecule displayed an IC50 of over 450 µM.

As to `NS(=O)(=O)c1cc(C(F)(F)F)ccc1F`, the logP in series [1] came to 1.68. In addition, in the series with Leishmania donovani [2], the IC50 is over 450 µM.

`CCN(CC)CCNS(=O)(=O)c1cc(C(F)(F)F)ccc1Cl` returned a logP in series [1] of 3.85. The same molecule had an IC50 in the series on Leishmania donovani [2] of over 450 µM.

In series [1], `O=S(=O)(c1cc(C(F)(F)F)ccc1Cl)N1CCCCCC1` gave a logP of 4.57. This molecule also registered an IC50 in the series with Leishmania donovani [2] of 56 µM.

For `O=S(=O)(c1cc(C(F)(F)F)ccc1F)N1CCCCC1`, the logP in series [1] was found to be 3.47. Half-maximal inhibition with Leishmania donovani [2] (IC50) required 418 µM.

With `CN1CCN(S(=O)(=O)c2cc(C(F)(F)F)ccc2F)CC1`, the logP in series [1] was determined as 2.61. The 50% inhibitory concentration (IC50) in the series on Leishmania donovani [2] was 199 µM.

`CCN(CC)CCNS(=O)(=O)c1cc(C(F)(F)F)ccc1F` displayed a logP in series [1] of 3.3. In the series with Leishmania donovani [2], this molecule displayed an IC50 of over 450 µM.

In series [1], `O=S(=O)(c1cc(C(F)(F)F)ccc1Cl)N1CCN(c2ccccn2)CC1` registered a logP of 3.45. The molecule also yielded an IC50 in the series on Leishmania donovani [2] of 44 µM.

For `O=S(=O)(c1cc(C(F)(F)F)ccc1Cl)N1CCCC1`, in series [1], the logP worked out at 3.44. In addition, in the series on Leishmania donovani [2], 115 µM corresponded to half-maximal inhibition (IC50).

On to `O=S(=O)(c1cc(C(F)(F)F)ccc1F)N1CCCC1`, for which the log partition coefficient (logP) in series [1] was 2.9. For the same molecule, in the series with Leishmania donovani [2], the IC50 was over 450 µM.

For the molecule `O=[N+]([O-])c1cc(C(F)(F)F)cc([N+](=O)[O-])c1Cl` [CHLORALIN], the Suppression was 32% in the series with Cricetinae gen. sp. [3] and 21% in the series on Cricetinae gen. sp. [5]. The molecule also came in with an IC50 with Leishmania donovani [4] of 1.3 µM. Also, in series [1], the logP came to 3.43.

For the molecule `O=S(=O)(c1cc(C(F)(F)F)ccc1N1CCCC1)N1CCCC1`, the Suppression amounted to 29% with Cricetinae gen. sp. [6], 16% with Cricetinae gen. sp. [7] and 30% in the series on Cricetinae gen. sp. [8]. The molecule further showed a logP in series [1] of 3.57. Half-maximal inhibition in the series with Leishmania donovani [2] (IC50) required 23 µM.

On to `CNS(=O)(=O)c1cc(C(F)(F)F)ccc1F`, for which, in series [1], the logP was 2.08. Moreover, in the series with Leishmania donovani [2], the IC50 was over 450 µM.

As for `O=S(=O)(c1cc(C(F)(F)F)ccc1Cl)N1CCCCC1`, the logP in series [1] amounted to 4.01. In the series on Leishmania donovani [2], this molecule showed an IC50 of 110 µM.

Turning to `O=S(=O)(c1cc(C(F)(F)F)ccc1F)N1CCCCCC1`, the Suppression with Cricetinae gen. sp. [6] stood at 13%; in the series on Cricetinae gen. sp. [7], 11%; with Cricetinae gen. sp. [8], 19%. Moreover, the logP in series [1] worked out at 4.03. Half-maximal inhibition in the series on Leishmania donovani [2] (IC50) was put at 108 µM.

Turning to `CN1CCN(S(=O)(=O)c2cc(C(F)(F)F)ccc2Cl)CC1`, in series [1], the logP came to 3.16. This molecule returned an IC50 with Leishmania donovani [2] of 321 µM.

On to `O=S(=O)(c1cc(C(F)(F)F)ccc1F)N1CCN(c2ccccn2)CC1`, for which the logP in series [1] was determined as 2.91. In the series with Leishmania donovani [2], the IC50 is over 450 µM.

With MEGLUMINE ANTIMONATE, the Suppression in the series with Cricetinae gen. sp. [6] (Cricetulus griseus) is 27%; in the series with Cricetinae gen. sp. [8] (Cricetulus griseus), 73%.
